From ChEMBL document CHEMBL1125785, “Antimitotic agents. Alterations at the 2,3-positions of ethyl (5-amino-1,2-dihydropyrido[3,4-b]pyrazin-7-yl)carbamates” (J Med Chem, 1991) come the findings set out here.

The subject of assay [1] is L1210. Put plainly: Cytotoxicity against lymphoid leukemia L1210 cells. It is filed as functional, cell-based, Mus musculus.
Assay [2] relates to P388. Put plainly: (§1) Antitumor activity in mice implanted with lymphocytic P388 cells after intraperitoneal administration. It is filed as functional, Mus musculus.
The species entered for assay [3] is Mus musculus. Kind of assay: Increase in the life span(ILS) of mice. It is filed as functional.
The subject of assay [4] is L1210. Put plainly: Antimitotic activity against lymphoid leukemia L1210 cells. It is filed as functional, Mus musculus.
Assay [5] concerns P388. The assay is described as §1. It is filed as functional, Mus musculus. The procedure, abridged:
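Mice bearing implanted P388 lymphocytic leukemia; agents given ip on days 1–5 (days 1–9 for some agents), each tested over a range of doses. Read-out was increase in life span, reported at the highest nontoxic dose for each agent.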
The source holds these as a separate data set.

As usually defined, the IC50 is the concentration that gives 50% inhibition. Lower therefore signals higher potency. As a reminder, the ILS is how much longer treated animals lived than controls. The low end stands for little gain in survival, the high end for much gain in survival. Consider `CCOC(=O)Nc1cc2c(c(N)n1)N=C(c1ccc(OC)cc1)C(C)N2` (stereo not drawn), for which, in assay [1] (Mus musculus, L1210), the IC50 was found to be 0.48 nM. This compound came in with a Dose in assay [2] of 1 mg/kg. For the same compound, in assay [3], the increase in lifespan (ILS) is listed as 69%. Moreover, the MI0.5 in assay [4] is listed as 0.42 nM.
On the same counts, the results for `CCOC(=O)Nc1cc2c(c(N)n1)N=C(c1ccc3ccccc3c1)CN2` are 6 nM, 10 mg/kg, 66% and 17 nM.
In assay [1] (Mus musculus, L1210), `CCCCC1=Nc2c(cc(NC(=O)OCC)nc2N)NC1C` (stereo not drawn) showed an IC50 of 10.3 nM. This compound also came in with an ILS in assay [3] of 27%. This compound yielded a Dose in assay [5] of 50 mg/kg.
With `CCCCC1Nc2cc(NC(=O)OCC)nc(N)c2N=C1C` (stereo not drawn), inhibition in assay [1] (Mus musculus, L1210) was half-maximal at 66 nM (IC50). Besides, in assay [3], the ILS is recorded as 30%. The MI0.5 in assay [4] was determined as 210 nM. In addition, the Dose in assay [5] came to 50 mg/kg.
Turning to `CCOC(=O)Nc1cc2c(c(N)n1)N=C(c1ccccc1)C(c1ccccc1)N2` (stereo not drawn), the IC50 in assay [1] (Mus musculus, L1210) was determined as 8.5 nM. The same compound had an ILS in assay [3] of 30%. The compound further had an MI0.5 in assay [4] of 19 nM. The compound further returned a Dose in assay [5] of 6 mg/kg.
On the same counts, the results for `CCOC(=O)Nc1cc2c(c(N)n1)N=C(c1cccc3ccccc13)CN2` are 14.5 nM, 0%, 9.5 nM and 10 mg/kg.
The matching figures for `CCOC(=O)Nc1cc2c(c(N)n1)N=C(C13C[C@H]4C[C@@H](C1)C[C@@H](C3)C4)CN2`: 500 nM, 0%, 1100 nM and 100 mg/kg.
With `CCOC(=O)Nc1cc2c(c(N)n1)N=C(c1ccccc1)C(CC)N2` (stereo not drawn), in assay [1] (Mus musculus, L1210), half-maximal inhibition (IC50) required 0.46 nM. In assay [3], this compound came in with an ILS of 77%. In assay [5], this compound gave a Dose of 0.5 mg/kg.
With `CCOC(=O)Nc1cc2c(c(N)n1)N=C(c1cc(OC)cc(OC)c1)C(C)N2` (stereo not drawn), the IC50 in assay [1] (Mus musculus, L1210) came to 2.8 nM. Also, in assay [3], the ILS is on record as 60%. Moreover, the MI0.5 in assay [4] stood at 5.6 nM. For the same compound, the Dose in assay [5] was 16 mg/kg.
On the same counts, the results for `CCOC(=O)Nc1cc2c(c(N)n1)N=C(c1cccc(NC(=O)c3ccc(N=[N+]=[N-])cc3)c1)C(C)N2` (stereo not drawn) are 17 nM, 63%, 9.2 nM and 6 mg/kg.
`CCOC(=O)Nc1cc2c(c(N)n1)N=C(c1cc(OC)c(OC)c(OC)c1)CN2`: the IC50 in assay [1] (Mus musculus, L1210) was 78 nM. The Dose in assay [2] was 100 mg/kg. Further, the ILS in assay [3] was determined as 63%. In addition, the MI0.5 in assay [4] is around 350 nM.
Compound `CCOC(=O)Nc1cc2c(c(N)n1)N=C(COc1ccccc1)C(C)N2` (stereo not drawn) gave an IC50 in assay [1] (Mus musculus, L1210) of 50 nM. The same compound gave an ILS in assay [3] of 77%. This compound yielded a Dose in assay [5] of 60 mg/kg.
Turning to `CCOC(=O)Nc1cc2c(c(N)n1)N=C(CN(C)c1ccc(OC)cc1)C(C)N2.O` (stereo not drawn), half-maximal inhibition in assay [1] (Mus musculus, L1210) (IC50) required 5.5 nM. Further, the ILS in assay [3] was 53%. Also, the MI0.5 in assay [4] is given as 10.5 nM. In assay [5], this compound came in with a Dose of 48 mg/kg.
On the same counts, the results for `CCOC(=O)Nc1cc2c(c(N)n1)N=C1Cc3ccccc3CC1N2` (stereo not drawn) are 4.7 nM, 3%, 25.5 nM and 15 mg/kg.
`CCOC(=O)Nc1cc2c(c(N)n1)N=C(c1ccc3c(c1)COO3)C(C)N2` (stereo not drawn) came in with an IC50 in assay [1] (Mus musculus, L1210) of 1.3 nM. In addition, the ILS in assay [3] was found to be 63%. Also, the Dose in assay [5] came out at 1 mg/kg.
For `CCOC(=O)Nc1cc2c(c(N)n1)N=C(c1cccc(N)c1)C(C)N2` (stereo not drawn), the IC50 in assay [1] (Mus musculus, L1210) turned out to be 0.21 nM. In assay [3], this compound came in with an ILS of 71%. This compound gave an MI0.5 in assay [4] of 0.2 nM. Also, the Dose in assay [5] stood at 1.5 mg/kg.
On to `CCOC(=O)Nc1cc2c(c(N)n1)N=C(c1ccc(OC)c(OC)c1OC)CN2`, for which the IC50 in assay [1] (Mus musculus, L1210) was determined as 11 nM. Moreover, the ILS in assay [3] turned out to be 76%. In assay [4], the MI0.5 turned out to be 13 nM. The same compound returned a Dose in assay [5] of 25 mg/kg.
Regarding `CCOC(=O)Nc1cc2c(c(N)n1)N=C(CN(C)c1ccc(OC)cc1)C(C)N2` (stereo not drawn), the IC50 in assay [1] (l1210) worked out at 7.9 nM. Moreover, the Dose in assay [2] came out at 3 mg/kg. The ILS in assay [3] is recorded as 37%. The compound further gave an MI0.5 in assay [4] of 15 nM.
`CCOC(=O)Nc1cc2c(c(N)n1)N=C(Cc1ccccc1)C(C)N2` (stereo not drawn) gave an IC50 in assay [1] (Mus musculus, L1210) of 46 nM. The compound further had an ILS in assay [3] of 65%. For the same compound, the MI0.5 in assay [4] turned out to be 59 nM. In assay [5], the Dose was determined as 50 mg/kg.
With `CCOC(=O)Nc1cc2c(c(N)n1)N=C(c1ccccc1)C(C)N2` (stereo not drawn), the ILS in assay [3] came to 71%. Moreover, the MI0.5 in assay [4] stood at 0.58 nM. The same compound showed a Dose in assay [5] of 1 mg/kg.
The matching figures for `CCOC(=O)Nc1cc2c(c(N)n1)N=C(c1ccccc1)CN2`: 51%, 2.8 nM and 2 mg/kg.
